Results taken from ChEMBL document CHEMBL3739352, “Anticonvulsant activity, crystal structures, and preliminary safety evaluation of N-trans-cinnamoyl derivatives of selected (un)modified aminoalkanols” (Eur J Med Chem, 2016).
Calls of active or inactive are those of the source. The rule behind the calls is not given here.

Columns and labels:
Mus musculus [1] = assay: Neurotoxicity in albino Carworth Farms No.1 mouse at 300 mg/kg, ip after 0.5 hrs by rotarod test; format: toxicity, organism-based; settings: in vivo
Outline: (§1)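 Mice (albino Carworth Farms No.1) were dosed i.p. at 30, 100 or 300 mg/kg in 0.5% methylcellulose. They were tested 0.5 and 4 h later on a 1-inch knurled rod rotating at 6 rpm. Neurotoxicity was scored if a mouse could not stay on the rod for at least 1 min in each of three trials. Results are given as animals toxic/animals tested, with deaths noted.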

Mus musculus [2] = assay: Anticonvulsant activity in albino Carworth Farms No.1 mouse assessed as protection against subcutaneous dosed pentetrazol-induced seizures at 300 mg/kg, ip after 4 hrs; format: functional, organism-based
Outline: (§2)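 Mouse i.p. screen in Carworth Farms No.1 albino mice at 30, 100 or 300 mg/kg in 0.5% methylcellulose. Testing was at 0.5 and 4 h after injection, by maximal electroshock or by subcutaneous pentetrazol challenge. Scoring was number protected / number used.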

Mus musculus [3] = assay: Anticonvulsant activity in albino Carworth Farms No.1 mouse assessed as protection against subcutaneous dosed pentetrazol-induced seizures at 300 mg/kg, ip after 0.5 hrs; format: functional, organism-based; outline: as §2
Mus musculus [4] = assay: Anticonvulsant activity in albino Carworth Farms No.1 mouse assessed as protection against subcutaneous dosed pentetrazol-induced seizures at 100 mg/kg, ip after 4 hrs; format: functional, organism-based; outline: as §2
Mus musculus [5] = assay: Anticonvulsant activity in albino Carworth Farms No.1 mouse assessed as protection against subcutaneous dosed pentetrazol-induced seizures at 100 mg/kg, ip after 0.5 hrs; format: functional, organism-based; outline: as §2
Mus musculus [6] = assay: Anticonvulsant activity in albino Carworth Farms No.1 mouse assessed as protection against maximal electroshock-induced seizures at 300 mg/kg, ip after 0.5 hrs; format: functional, organism-based; outline: as §2
Mus musculus [7] = assay: Anticonvulsant activity in albino Carworth Farms No.1 mouse assessed as protection against maximal electroshock-induced seizures at 100 mg/kg, ip after 4 hrs; format: functional, organism-based; outline: as §2
Mus musculus [8] = assay: Anticonvulsant activity in albino Carworth Farms No.1 mouse assessed as protection against maximal electroshock-induced seizures at 100 mg/kg, ip after 0.5 hrs; format: functional, organism-based; outline: as §2
Mus musculus [9] = assay: Anticonvulsant activity in albino Carworth Farms No.1 mouse assessed as protection against maximal electroshock-induced seizures at 30 mg/kg, ip after 4 hrs; format: functional, organism-based; outline: as §2
Salmonella typhimurium [10] = assay: Mutagenicity in Salmonella typhimurium TA98 assessed as number of revertants at 1000 ug/plate by Ames test (reference value: 23 +/- 3); format: toxicity, organism-based; settings: salmonella enterica subsp. enterica serovar typhimurium
Salmonella typhimurium [11] = assay: Mutagenicity in Salmonella typhimurium TA100 assessed as mutagenic index at 4 ug/plate by Ames test; format: toxicity, organism-based; settings: salmonella enterica subsp. enterica serovar typhimurium
Outline: (§3)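 Ames preincubation test. Strain culture was grown 12 h at 37 °C in nutrient broth, then mixed with compound in DMSO (final 4, 20, 100, 500, 1000 per plate) and buffer in top agar with trace histidine. This was plated on glucose minimal agar for 48 h at 37 °C. Mutagenic index = revertants with compound / DMSO control revertants, from three independent repeats.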

Salmonella typhimurium [12] = assay: Mutagenicity in Salmonella typhimurium TA100 assessed as mutagenic index at 20 ug/plate by Ames test; format: toxicity, organism-based; settings: salmonella enterica subsp. enterica serovar typhimurium; outline: as §3
Salmonella typhimurium [13] = assay: Mutagenicity in Salmonella typhimurium TA100 assessed as mutagenic index at 100 ug/plate by Ames test; format: toxicity, organism-based; settings: salmonella enterica subsp. enterica serovar typhimurium; outline: as §3
Salmonella typhimurium [14] = assay: Mutagenicity in Salmonella typhimurium TA100 assessed as assessed as mutagenic index at 1000 ug/plate by Ames test; format: toxicity, organism-based; settings: salmonella enterica subsp. enterica serovar typhimurium; outline: as §3
Salmonella typhimurium [15] = assay: Mutagenicity in Salmonella typhimurium TA1535 assessed as assessed as mutagenic index at 4 ug/plate by Ames test; format: toxicity, organism-based; settings: salmonella enterica subsp. enterica serovar typhimurium; outline: as §3
Salmonella typhimurium [16] = assay: Mutagenicity in Salmonella typhimurium TA1535 assessed as assessed as mutagenic index at 20 ug/plate by Ames test; format: toxicity, organism-based; settings: salmonella enterica subsp. enterica serovar typhimurium; outline: as §3
Salmonella typhimurium [17] = assay: Mutagenicity in Salmonella typhimurium TA1535 assessed assessed as mutagenic index at 100 ug/plate by Ames test; format: toxicity, organism-based; settings: salmonella enterica subsp. enterica serovar typhimurium
Salmonella typhimurium [18] = assay: Mutagenicity in Salmonella typhimurium TA1535 assessed as mutagenic index at 1000 ug/plate by Ames test; format: toxicity, organism-based; settings: salmonella enterica subsp. enterica serovar typhimurium
Salmonella typhimurium [19] = assay: Mutagenicity in Salmonella typhimurium TA98 assessed as mutagenic index at 4 ug/plate by Ames test; format: toxicity, organism-based; settings: salmonella enterica subsp. enterica serovar typhimurium
Salmonella typhimurium [20] = assay: Mutagenicity in Salmonella typhimurium TA98 assessed as mutagenic index at 20 ug/plate by Ames test; format: toxicity, organism-based; settings: salmonella enterica subsp. enterica serovar typhimurium
Salmonella typhimurium [21] = assay: Mutagenicity in Salmonella typhimurium TA98 assessed as mutagenic index at 500 ug/plate by Ames test; format: toxicity, organism-based; settings: salmonella enterica subsp. enterica serovar typhimurium
Salmonella typhimurium [22] = assay: Mutagenicity in Salmonella typhimurium TA98 assessed as mutagenic index at 1000 ug/plate by Ames test; format: toxicity, organism-based; settings: salmonella enterica subsp. enterica serovar typhimurium
Mus musculus [23] = assay: Neurotoxicity in albino Carworth Farms No.1 mouse at 30 mg/kg, ip after 4 hrs by rotarod test; format: toxicity, organism-based; settings: in vivo; outline: as §1
Mus musculus [24] = assay: Neurotoxicity in albino Carworth Farms No.1 mouse at 100 mg/kg, ip after 4 hrs by rotarod test; format: toxicity, organism-based; settings: in vivo; outline: as §1
Mus musculus [25] = assay: Neurotoxicity in albino Carworth Farms No.1 mouse at 300 mg/kg, ip after 4 hrs by rotarod test; format: toxicity, organism-based; settings: in vivo; outline: as §1
[26] = Lipophilicity of the compound using 95% methanol in water at 1 mg/ml by RT-TLC analysis; format: physicochemical; settings: buffer
Outline: (§4)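 Reversed-phase TLC with a methanol–water mobile phase at the stated methanol content (v/v). Compounds were spotted from 1 mg/mL methanol solutions after 1 h chamber saturation and located under UV light. Rf was measured and RM = log(1/Rf − 1) calculated.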

[27] = Lipophilicity of the compound using 90% methanol in water at 1 mg/ml by RT-TLC analysis; format: physicochemical; settings: buffer; outline: as §4
[28] = Lipophilicity of the compound using 75% methanol in water at 1 mg/ml by RT-TLC analysis; format: physicochemical; settings: buffer; outline: as §4
Salmonella typhimurium [29] = assay: Mutagenicity in Salmonella typhimurium TA98 assessed as number of revertants at 100 ug/plate by Ames test (reference value: 23 +/- 3); format: toxicity, organism-based; settings: salmonella enterica subsp. enterica serovar typhimurium
Salmonella typhimurium [30] = assay: Mutagenicity in Salmonella typhimurium TA98 assessed as number of revertants at 4 ug/plate by Ames test (reference value: 23 +/- 3); format: toxicity, organism-based; settings: salmonella enterica subsp. enterica serovar typhimurium
Salmonella typhimurium [31] = assay: Mutagenicity in Salmonella typhimurium TA1535 assessed as number of revertants at 4 ug/plate by Ames test (reference value: 10 +/- 3); format: toxicity, organism-based; settings: salmonella enterica subsp. enterica serovar typhimurium
Salmonella typhimurium [32] = assay: Mutagenicity in Salmonella typhimurium TA100 assessed as number of revertants at 1000 ug/plate by Ames test (reference value: 77 +/-4); format: toxicity, organism-based; settings: salmonella enterica subsp. enterica serovar typhimurium
Outline: (§5)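 Salmonella TA100 preincubation Ames assay: overnight-type 12 h broth culture at 37 °C, compound in DMSO at final 4–1000 per plate, top agar with trace histidine, glucose minimal agar, 48 h at 37 °C. Revertant colonies per plate were counted, with a DMSO negative control and a sodium azide positive control. Three independent repetitions were run.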

Salmonella typhimurium [33] = assay: Mutagenicity in Salmonella typhimurium TA100 assessed as number of revertants at 500 ug/plate by Ames test (reference value: 77 +/-4); format: toxicity, organism-based; settings: salmonella enterica subsp. enterica serovar typhimurium; outline: as §5
Salmonella typhimurium [34] = assay: Mutagenicity in Salmonella typhimurium TA100 assessed as number of revertants at 100 ug/plate by Ames test (reference value: 77 +/-4); format: toxicity, organism-based; settings: salmonella enterica subsp. enterica serovar typhimurium; outline: as §5
Salmonella typhimurium [35] = assay: Mutagenicity in Salmonella typhimurium TA100 assessed as number of revertants at 20 ug/plate by Ames test (reference value: 77 +/-4); format: toxicity, organism-based; settings: salmonella enterica subsp. enterica serovar typhimurium; outline: as §5
Salmonella typhimurium [36] = assay: Mutagenicity in Salmonella typhimurium TA100 assessed as number of revertants at 4 ug/plate by Ames test (reference value: 77 +/-4); format: toxicity, organism-based; settings: salmonella enterica subsp. enterica serovar typhimurium; outline: as §5

SMILES	Activity (Mus musculus [1])	Activity (Mus musculus [2])	Activity (Mus musculus [3])	Activity (Mus musculus [4])	Activity (Mus musculus [5])	Activity (Mus musculus [6])	Activity (Mus musculus [7])	Activity (Mus musculus [8])	Activity (Mus musculus [9])	Activity (Salmonella typhimurium [10])	Activity_index (Salmonella typhimurium [11])	Activity_index (Salmonella typhimurium [12])	Activity_index (Salmonella typhimurium [13])	Activity_index (Salmonella typhimurium [14])	Activity_index (Salmonella typhimurium [15])	Activity_index (Salmonella typhimurium [16])	Activity_index (Salmonella typhimurium [17])	Activity_index (Salmonella typhimurium [18])	Activity_index (Salmonella typhimurium [19])	Activity_index (Salmonella typhimurium [20])	further results
CCC(O)CNC(=O)/C=C/c1ccccc1 (racemic)	Non-toxic	inactive	Active	inactive	inactive	Active	inactive	inactive	inactive	25	0.8	0.8	0.8	0.9	0.9	1.4	0.5	0.6	0.9	0.9	Activity_index (Salmonella typhimurium [21]): 0.7; Activity_index (Salmonella typhimurium [22]): 1.1; Activity (Mus musculus [23]): Non-toxic; Activity (Mus musculus [24]): Non-toxic; Activity (Mus musculus [25]): Non-toxic; Rm [26]: -0.66; Rm [27]: -0.52; Rm [28]: -0.18; Activity (Salmonella typhimurium [29]): 21; Activity (Salmonella typhimurium [30]): 19; Activity (Salmonella typhimurium [31]): 9; Activity (Salmonella typhimurium [32]): 72; Activity (Salmonella typhimurium [33]): 60; Activity (Salmonella typhimurium [34]): 62; Activity (Salmonella typhimurium [35]): 64; Activity (Salmonella typhimurium [36]): 60
CC(C)C(CO)NC(=O)/C=C/c1ccccc1 (racemic)	Non-toxic	inactive	inactive	inactive	inactive	Active	inactive	inactive	inactive	15	1.1	1	1	1	0.5	0.6	0.6	0.7	0.9	0.8	Activity_index (Salmonella typhimurium [21]): 0.8; Activity_index (Salmonella typhimurium [22]): 0.7; Activity (Mus musculus [23]): Non-toxic; Activity (Mus musculus [24]): Non-toxic; Activity (Mus musculus [25]): Non-toxic; Rm [26]: -0.63; Rm [27]: -0.45; Rm [28]: -0.1; Activity (Salmonella typhimurium [29]): 19; Activity (Salmonella typhimurium [30]): 20; Activity (Salmonella typhimurium [31]): 5; Activity (Salmonella typhimurium [32]): 80; Activity (Salmonella typhimurium [33]): 79; Activity (Salmonella typhimurium [34]): 80; Activity (Salmonella typhimurium [35]): 75; Activity (Salmonella typhimurium [36]): 83
CC(CO)NC(=O)/C=C/c1ccccc1 (racemic)	Non-toxic	inactive	Active	inactive	inactive	Active	inactive	Active	inactive	18	0.9	0.8	0.9	0.9	1.5	0.6	0.5	0.6	0.9	0.9	Activity_index (Salmonella typhimurium [21]): 1; Activity_index (Salmonella typhimurium [22]): 0.8; Activity (Mus musculus [23]): Non-toxic; Activity (Mus musculus [24]): Non-toxic; Activity (Mus musculus [25]): Non-toxic; Rm [26]: -0.69; Rm [27]: -0.6; Rm [28]: -0.27; Activity (Salmonella typhimurium [29]): 21; Activity (Salmonella typhimurium [30]): 20; Activity (Salmonella typhimurium [31]): 15; Activity (Salmonella typhimurium [32]): 67; Activity (Salmonella typhimurium [33]): 65; Activity (Salmonella typhimurium [34]): 71; Activity (Salmonella typhimurium [35]): 62; Activity (Salmonella typhimurium [36]): 67
